In ChEMBL document CHEMBL1155455:
Activity calls are given as the source filed them. The calls are words filed in the database; no cut-off is given here.

Key:
[1] = test system: Rattus norvegicus; experiment: Antidiuretic activity in sc dosed Sprague-Dawley rat assessed as inhibition of U50488-induced urine output administered immediately after water loading measured 5 hrs after first dose; format: functional, organism-based
Outline: (§1)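 Adult male Sprague-Dawley rats, groups of four. […] Urine collected hourly for 5 h in metabolic chambers, at week 0 and week 1 without redosing. Analysis by repeated-measures ANOVA and Dunnett's test.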

[2] = test system: Rattus norvegicus; experiment: Antidiuretic activity in sc dosed Sprague-Dawley rat assessed as inhibition of U50488-induced urine output administered immediately after water loading measured after 5 hrs on week 1; format: functional, organism-based; outline: as §1

Question: How did the Activity [1] turn out when `CC(C)[C@@H](CN1CC[C@@](C)(c2cccc(O)c2)[C@@H](C)C1)NC(=O)[C@@H]1CCc2cc(O)ccc2C1` was run?
Answer: Dose-dependent effect

Question: And the Activity [2]?
Answer: inactive

Question: Which results are given for `CC(C)[C@@H](CN1CC[C@@](C)(c2cccc(O)c2)[C@@H](C)C1)NC(=O)[C@H]1Cc2ccc(O)cc2CN1`?
Answer: Activity [1]: Dose-dependent effect; Activity [2]: Dose-dependent effect
